Assay results published in ChEMBL document CHEMBL3124866, “Small molecular antibacterial peptoid mimics: the simpler the better!” (J Med Chem, 2014).
In brackets after ≈: the same amount, converted by molar mass.

Tests used:
[1] = system: Enterococcus faecium; test: Antibacterial activity against drug-sensitive Enterococcus faecium ATCC 19634 after 24 hrs by broth microdilution assay; assay type: functional
Outline: (§1)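 Bacteria grown 6 h to ~10^9 cfu/mL and diluted to 10^5 cfu/mL in nutrient media. Growth media were LB (E. coli), yeast-dextrose broth (S. aureus, P. aeruginosa) and BHI (E. faecium). Compound was serially diluted in water and added 1:3 to bacteria, then incubated 37 °C for 24 h with OD600 read-out. Triplicate ODs were sigmoid-fitted; MIC was taken where OD matched the no-bacteria control. At least two independent experiments.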

[2] = system: Pseudomonas aeruginosa; test: Antibacterial activity against drug-sensitive Pseudomonas aeruginosa ATCC 4676 after 24 hrs by broth microdilution assay; assay type: functional; outline: as §1
[3] = system: Escherichia coli; test: Antibacterial activity against drug-sensitive Escherichia coli MTCC 443 after 24 hrs by broth microdilution assay; assay type: functional; outline: as §1
[4] = system: Enterococcus faecium; test: Antibacterial activity against vancomycin-resistant Enterococcus faecium ATCC 51559 after 24 hrs by broth microdilution assay; assay type: functional
Outline: (§2)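 MIC by broth microdilution. Cultures were grown 6 h to ~10^9 cfu/mL, then diluted to 10^5 cfu/mL. Media: yeast-dextrose broth for MRSA, BHI for VRE, and beef extract/peptone nutrient broth for K. pneumoniae. Compounds were serially diluted in water, 50 µL added to 150 µL cells, and incubated 24 h at 37 °C. OD600 triplicates were sigmoid-fitted; MIC is the point where OD equals the no-bacteria control. Mean ± SEM of ≥2 experiments.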

[5] = system: Staphylococcus aureus; test: Antibacterial activity against drug-sensitive Staphylococcus aureus MTCC 737 after 24 hrs by broth microdilution assay; assay type: functional; outline: as §1
[6] = system: Klebsiella pneumoniae; test: Antibacterial activity against beta-lactam-resistant Klebsiella pneumoniae ATCC 700603 after 24 hrs by broth microdilution assay; assay type: functional; outline: as §2
[7] = system: Staphylococcus aureus; test: Antibacterial activity against methicillin-resistant Staphylococcus aureus ATCC 33591 after 24 hrs by broth microdilution assay; assay type: functional; outline: as §2
[8] = Hemolytic activity in human erythrocytes after 1 hr by spectrophotometric analysis; assay type: ADME, cell-based, Erythrocyte
Outline: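 Heparinized fresh human erythrocytes at 5 vol% in PBS pH 7.4 were mixed 3:1 with serially diluted compound and held 1 h at 37 °C. Plates were centrifuged and supernatant A540 read. Hemolysis was scaled between an untreated control and a Triton X-100 (100% lysis) control. HC50 is the mean of at least two independent triplicate experiments.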

[9] = Retention time of the compound by HPLC analysis; assay type: physicochemical
[10] = system: Escherichia coli; test: Ratio of MSI-78 MIC to compound MIC for Escherichia coli; assay type: functional

| Compound | MIC [1] [µg/mL] | MIC [2] [µg/mL] | MIC [3] [µg/mL] | MIC [4] [µg/mL] | MIC [5] [µg/mL] | MIC [6] [µg/mL] | MIC [7] [µg/mL] | MIC ([1]; ATCC 19634, 24 h) [µg/mL] | MIC ([2]; ATCC 4676, 24 h) [µg/mL] | MIC ([3]; MTCC 443, 24 h) [µg/mL] | MIC ([4]; ATCC 51559, 24 h) [µg/mL] | MIC ([5]; MTCC 737, 24 h) [µg/mL] | MIC ([6]; ATCC 700603, 24 h) [µg/mL] | HC50 at 1 h [8] [µg/mL] | Retention_time [9] [min] | MIC ([7]; ATCC 33591, 24 h) [µg/mL] | Ratio [10] |
| --- | --- | --- | --- | --- | --- | --- | --- | --- | --- | --- | --- | --- | --- | --- | --- | --- | --- |
| COLISTIN | > 100 | 0.4 | 0.4 | > 100 | 20 | 1.2 | 54 |  |  |  |  |  |  |  |  |  |  |
| CCCCCCCCN(Cc1cccc2ccccc12)C(=O)[C@@H](N)CCCCN.O=C(O)C(F)(F)F.O=C(O)C(F)(F)F |  |  |  |  |  |  |  | 5.5 | 5.4 | 5 | 7 | 6.3 | 13 | 60 | 12.9 | 4.4 |  |
| CCCCCCCCCCN(Cc1ccccc1)C(=O)[C@@H](N)CCCCN.O=C(O)C(F)(F)F.O=C(O)C(F)(F)F |  |  |  |  |  |  |  | 6.5 | 4 | 6.5 | 5.8 | 5.7 | 31 | 95 | 13.4 | 15.7 |  |
| CCN(Cc1c2ccccc2c(Cl)c2ccccc12)C(=O)[C@@H](N)CCCCN.O=C(O)C(F)(F)F.O=C(O)C(F)(F)F |  |  |  |  |  |  |  | 13.6 | 4 | 25 | 7.2 | 11 | 31 | 118 | 11.8 | 21 |  |
| CCCCCCCCCCCCN(Cc1ccccc1)C(=O)[C@@H](N)CCCCN.O=C(O)C(F)(F)F.O=C(O)C(F)(F)F |  |  |  |  |  |  |  | 2.6 | 4 | 5 | 3.3 | 2.7 |  | 45 | 14.5 | 2.9 |  |
| CCCCCCCCN(Cc1c2ccccc2c(Cl)c2ccccc12)C(=O)[C@@H](N)CCCCN.O=C(O)C(F)(F)F.O=C(O)C(F)(F)F |  |  |  |  |  |  |  | 2.5 | 3.8 | 2.9 | 3 | 2.2 | 4.3 | 64 | 14.6 | 2.3 | 5 |
| CCCCCCCCCCCCN(Cc1cccc2ccccc12)C(=O)[C@@H](N)CCCCN.O=C(O)C(F)(F)F.O=C(O)C(F)(F)F |  |  |  |  |  |  |  | 1.6 | 3.2 | 3.1 | 3.4 | 3 | 4 | 56 | 15.1 | 2.7 |  |
| CCCCCCCCN(Cc1ccccc1)C(=O)[C@@H](N)CCCCN.O=C(O)C(F)(F)F.O=C(O)C(F)(F)F |  |  |  |  |  |  |  | 60 | 60 | 51 | > 100 | 46 | > 100 | 325 | 12.1 | > 100 |  |
| CCCCN(Cc1ccccc1)C(=O)[C@@H](N)CCCCN.O=C(O)C(F)(F)F.O=C(O)C(F)(F)F |  |  |  |  |  |  |  | > 100 | > 100 | > 100 |  | > 100 | > 100 | > 1000 | 9.4 | > 100 |  |
| CCCCN(Cc1cccc2ccccc12)C(=O)[C@@H](N)CCCCN.O=C(O)C(F)(F)F.O=C(O)C(F)(F)F |  |  |  |  |  |  |  | > 100 | > 100 | > 100 | > 100 | > 100 | > 100 | > 1000 | 10.8 | > 100 |  |
| CCCCCCCCCCN(Cc1cccc2ccccc12)C(=O)[C@@H](N)CCCCN.O=C(O)C(F)(F)F.O=C(O)C(F)(F)F |  |  |  |  |  |  |  | 3.5 | 3 | 4 | 1.6 | 2.5 | 5.8 | 54 | 14.2 | 2.6 |  |
| CCCCCCCCCCN(Cc1c2ccccc2c(Cl)c2ccccc12)C(=O)[C@@H](N)CCCCN.O=C(O)C(F)(F)F.O=C(O)C(F)(F)F |  |  |  |  |  |  |  | 4.9 | 11 | 26 | 5.6 | 7.1 | 7.6 | 71 | 15.6 | 4.6 |  |
| CCCCN(Cc1c2ccccc2c(Cl)c2ccccc12)C(=O)[C@@H](N)CCCCN.O=C(O)C(F)(F)F.O=C(O)C(F)(F)F |  |  |  |  |  |  |  | 4.5 | 1.9 | 4.8 | 5.3 | 5.3 | 17 | 91 | 12.4 | 6.3 |  |
| CCCCCCCCCCCCCCN(Cc1ccccc1)C(=O)[C@@H](N)CCCCN.O=C(O)C(F)(F)F.O=C(O)C(F)(F)F |  |  |  |  |  |  |  | 2 | 2.8 | 3.1 | 2.5 | 3.1 | 4 | 50 | 15.8 | 2.5 |  |
| CCCCCCN(Cc1ccccc1)C(=O)[C@@H](N)CCCCN.O=C(O)C(F)(F)F.O=C(O)C(F)(F)F |  |  |  |  |  |  |  | > 100 | > 100 | > 100 |  | > 100 | > 100 | > 1000 | 10.6 | > 100 |  |
| CN[C@H](CC(C)C)C(=O)N[C@H]1C(=O)N[C@@H](CC(N)=O)C(=O)N[C@H]2C(=O)N[C@H]3C(=O)N[C@H](C(=O)N[C@H](C(=O)O)c4cc(O)cc(O)c4-c4cc3ccc4O)[C@H](O)c3ccc(c(Cl)c3)Oc3cc2cc(c3O[C@@H]2O[C@H](CO)[C@@H](O)[C@H](O)[C@H]2O[C@H]2C[C@](C)(N)[C@H](O)[C@H](C)O2)Oc2ccc(cc2Cl)[C@H]1O [VANCOMYCIN] |  |  |  |  |  |  |  | 0.87 (≈ 0.6 µM) |  |  | > 100 | 0.9 (≈ 0.621 µM) |  |  |  | 0.9 (≈ 0.621 µM) |  |
